Test [1] has as its target T1, NAD(P)H dehydrogenase [quinone] 1 (Homo sapiens, UniProt P15559). Description: Binding affinity to NQO1 in human A549 cells at 50 uM incubated for 10 mins in presence of 10 uM DIC by DAPI staining based fluorescence microscopy imaging. It counts as cell-based. The gist of the method:
(§1)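 A549 cells were rinsed with serum-free medium. Probe, from a 10 mM DMSO stock diluted in serum-free medium, was applied at 10 or 50 μM for 10 min at 37 °C, then washed off. For the inhibition condition, 10 μM DIC was co-incubated with the probe under the same conditions. Nuclei were stained with DAPI and cells imaged by laser scanning confocal microscopy.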

In test [2] the target is T1, NAD(P)H dehydrogenase [quinone] 1. Kind of test: Binding affinity to NQO1 in human A549 cells at 10 uM incubated for 10 mins in presence of 10 uM DIC by DAPI staining based fluorescence microscopy imaging. Format: cell-based. The gist of the method:
as §1

Test [3] shares this target. Kind of test: Binding affinity to NQO1 in human A549 cells at 50 uM incubated for 10 mins by DAPI staining based fluorescence microscopy imaging. Format: cell-based. The gist of the method: as §1
The target is the same in test [4]. Description: Inhibition of recombinant human NQO1 assessed as reduction in oxidation of NADPH to NADP+ using b-lap as substrate and NADPH in presence of 0.14% (w/v) BSA.
Test [5] shares this target. Description: Binding affinity to recombinant human NQO1 by fluorescence polarization competition assay. Put shortly: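 Fluorescence polarization was read at 485 nm excitation and 535 nm emission in HEPES buffer. Free-probe mP was first measured over a range of probe concentrations without protein. For competition, wells held varying probe concentrations with NQO1 added from a 100 nM solution. IC50 was taken from a plot of % inhibition against concentration.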
On the technique in general: Fluorescence polarisation rises when a labelled molecule tumbles more slowly, as on binding a larger partner.

For test [6] the target is unchanged. Kind of test: Binding affinity to NQO1 in human A549 cells at 10 uM incubated for 10 mins by DAPI staining based fluorescence microscopy imaging. It counts as cell-based. The gist of the method:
as §1

The text below walks through data of ChEMBL document CHEMBL4265867, “Affinity-based small fluorescent probe for NAD(P)H:quinone oxidoreductase 1 (NQO1). Design, synthesis and pharmacological evaluation” (Eur J Med Chem, 2017).

Activity calls are given as the source filed them. No cut-off for these calls is given here.

As for `O=C1OC2(c3ccc(O)cc3Oc3cc(O)ccc32)c2ccc(NC(=S)NCCCCCCOc3ccc(/C=C/C(=O)c4c(O)c5ccccc5oc4=O)cc3)cc21`, the result in test [1] and in test [2] was inactive. Moreover, the result in test [3] and in test [6] was Active. Besides, in test [4], the IC50 (in general, the concentration at which inhibition is half-maximal) came out at 980 nM. Also, the EC50 (as a rule, the concentration needed to bring the measured effect to its halfway point) in test [5] is 2950 nM.
